Laboratory results taken from ChEMBL document CHEMBL3286263, “Bazedoxifene-scaffold-based mimetics of solomonsterols A and B as novel pregnane X receptor antagonists” (J Med Chem, 2014).
pIC50: −log10 of the molar value. Activity calls are given as the source filed them. The rule behind the calls is not given here.

Experiments:
[1] = target: T1, Nuclear receptor subfamily 1 group I member 2 (Homo sapiens, UniProt O75469); assay: Antagonist activity at human PXR transfected in human HepG2 cells co-transfected with pSG5-RXR/pCMV-beta-galactosidase/p(CYP3A4)-TK-Luc assessed as inhibition of rifaximin-induced transactivation at 50 uM after 18 hrs by luciferase reporter gene assay; type: cell-based; conditions: hepg2, 18 h
T1 sequence (O75469 whole entry): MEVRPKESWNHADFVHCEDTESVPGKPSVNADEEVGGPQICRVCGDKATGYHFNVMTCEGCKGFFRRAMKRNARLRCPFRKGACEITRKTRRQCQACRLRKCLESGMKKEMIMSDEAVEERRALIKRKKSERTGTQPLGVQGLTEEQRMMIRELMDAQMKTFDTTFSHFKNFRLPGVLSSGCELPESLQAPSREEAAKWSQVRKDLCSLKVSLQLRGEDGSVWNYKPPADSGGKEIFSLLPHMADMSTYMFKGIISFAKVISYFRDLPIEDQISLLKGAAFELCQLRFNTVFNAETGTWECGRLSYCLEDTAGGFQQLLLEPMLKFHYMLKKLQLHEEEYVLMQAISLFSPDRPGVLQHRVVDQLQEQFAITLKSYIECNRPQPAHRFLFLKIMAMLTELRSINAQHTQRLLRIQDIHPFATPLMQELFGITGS
How it was run: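 HepG2 transiently transfected with hPXR, RXR, β-galactosidase and PXRE-luciferase vectors; 24 h later exposed 18 h to rifaximin 10 µM plus compound at 50 µM. Luciferase in lysate measured and divided by β-galactosidase activity to correct for transfection efficiency.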

HepG2 [2] = assay: Cytotoxicity against human HepG2 cells transfected with pSG5-PXR/pSG5-RXR/pCMV-beta-galactosidase/p(CYP3A4)-TK-Luc at 50 uM; type: ADME, cell-based; conditions: hepg2, 50 µM
How it was run: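 Transfected HepG2 cells given rifaximin 10 µM plus compound at 50 µM for 18 h; cytotoxicity judged by morphological analysis.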

[3] = target: T1, Nuclear receptor subfamily 1 group I member 2; assay: Agonist activity at human PXR transfected in human HepG2 cells co-transfected with pSG5-RXR/pCMV-beta-galactosidase/p(CYP3A4)-TK-Luc at 10 uM after 18 hrs by luciferase reporter gene assay; type: cell-based; conditions: hepg2, 18 h
How it was run: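 HepG2 seeded 5x10^4 cells/well in MEM/10% FBS, transfected (Fugene HD) with pSG5hPXR, pSG5-RXR, pCMV-β-galactosidase and PXRE luciferase reporter. At 24 h post-transfection, treated 18 h with compounds at 10 µM; rifaximin and solomonsterol A (10 µM) as reference agonists. Lysate luciferase read, normalised to β-galactosidase activity.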

[4] = target: T1, Nuclear receptor subfamily 1 group I member 2; assay: Antagonist activity at human PXR transfected in African green monkey CV1 cells assessed as inhibition of SR12813-induced transactivation after 24 hrs by luciferase reporter gene assay; type: cell-based, CV-1
[5] = target: T1, Nuclear receptor subfamily 1 group I member 2; assay: Antagonist activity at PXR (unknown origin) transfected in human HepG2 cells assessed as inhibition of rifampicin-induced reporter gene transcription; type: cell-based
HepG2 [6] = assay: Downregulation of PXR mRNA expression in rifaximin-treated human HepG2 cells at 50 uM after 18 hrs by real time-PCR analysis; type: functional, cell-based
How it was run: (§1)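 HepG2 seeded 5x10^5 cells/well, grown to about 70% confluence, serum-starved 24 h, then treated 18 h with rifaximin 10 µM alone or with compound at 50 µM. PXR and CYP3A4 mRNA by real-time PCR in triplicate (40 cycles), normalised to GAPDH, 2^-ΔΔCt relative to untreated cells; mean of two experiments.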

[7] = target: T1, Nuclear receptor subfamily 1 group I member 2; assay: Antagonist activity at PXR in human HepG2 cells assessed as inhibition of rifaximin-induced CYP3A4 mRNA expression at 50 uM after 18 hrs by real time-PCR analysis; type: cell-based; conditions: hepg2, 18 h; how it was run: as §1
[8] = target: T1, Nuclear receptor subfamily 1 group I member 2; assay: Antagonist activity at human PXR transfected in human HepG2 cells co-transfected with pSG5-RXR/pCMV-beta-galactosidase/p(CYP3A4)-TK-Luc assessed as inhibition of rifaximin-induced transactivation after 18 hrs by luciferase reporter gene assay; type: cell-based; conditions: for inhibition (INH): human, hepg2, 18 h
How it was run: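 PXR/RXR/β-gal/PXRE-luciferase-transfected HepG2 cells, 24 h post-transfection, co-treated 18 h with 10 µM rifaximin and compound at 10, 25 and 50 µM. β-galactosidase-normalised luciferase signal used to fit concentration-response curves for IC50.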

Row | Compound | inhibition (INH) [1] | Activity [3] | further results
1 | CCCn1c(-c2ccc(O)c(O)c2)c(C)c2cc(O)ccc21 | Active | – | Activity (HepG2 [2]): Toxic
2 | Cc1c(-c2ccc(O)cc2)[nH]c2ccc(OCCCO)cc12 | Active | Not Active | –
3 | COc1ccc2c(c1)c(C)c(-c1ccc(OC)c(OC)c1)n2C | Active | – | Activity (HepG2 [2]): Toxic
4 | Cc1c(-c2ccc(OS(=O)(=O)[O-])c(OS(=O)(=O)[O-])c2)[nH]c2ccc(OS(=O)(=O)[O-])cc12.[Na+].[Na+].[Na+] | Not Active | Not Active | –
5 | CO[C@H]1/C=C/O[C@@]2(C)Oc3c(C)c(O)c4c(O)c(c5c(nc6cc(C)ccn65)c4c3C2=O)NC(=O)/C(C)=C\C=C\[C@H](C)[C@H](O)[C@@H](C)[C@@H](O)[C@@H](C)[C@H](OC(C)=O)[C@@H]1C [RIFAXIMIN] | – | Active | –
6 | COc1ccc2[nH]c(-c3ccc(OC)c(OC)c3)c(C)c2c1 | Active | – | Activity (HepG2 [2]): Non-toxic
7 | O=c1oc2cc(O)ccc2c2oc3cc(O)ccc3c12 [COUMESTROL] | – | – | pIC50 [4]: 4.92
8 | Cc1c(-c2ccc(O)cc2)[nH]c2ccc(O)cc12 | Active | Not Active | –
9 | Cc1c(-c2ccc(OS(=O)(=O)[O-])cc2)[nH]c2ccc(OCCOS(=O)(=O)[O-])cc12.[Na+].[Na+] | Not Active | Not Active | –
10 | Cc1ccc(SC(=O)c2c(C)noc2-c2cc(C)on2)cc1 | – | – | pIC50 [5]: 6.07
11 | Cc1c(-c2ccc(O)c(O)c2)[nH]c2ccc(OCCCO)cc12 | Active | Not Active | Activity (HepG2 [6]): Active; inhibition (INH) [7]: Active; pIC50 [8]: 4.85; inhibition (INH) [8]: Dose-dependent effect
12 | Cc1c(-c2ccc(OS(=O)(=O)[O-])cc2)[nH]c2ccc(OS(=O)(=O)[O-])cc12.[Na+].[Na+] | Not Active | Not Active | –
13 | C[C@H](CCCOS(=O)(=O)[O-])[C@H]1CC[C@H]2[C@@H]3CC[C@H]4C[C@H](OS(=O)(=O)[O-])[C@@H](OS(=O)(=O)[O-])C[C@]4(C)[C@H]3CC[C@]12C.[Na+].[Na+].[Na+] [SOLOMONSTEROL A] | – | Active | –

Further lines, with some results ahead:

Row | inhibition (INH) [1] | Activity [3] | Compound | further results
14 | Active | Not Active | Cc1c(-c2ccc(O)c(O)c2)[nH]c2ccc(OCCO)cc12 | –
15 | Active | – | Cc1c(-c2ccc(O)c(O)c2)n(C)c2ccc(O)cc12 | Activity (HepG2 [2]): Toxic
16 | Not Active | Not Active | Cc1c(-c2ccc(OS(=O)(=O)[O-])cc2)[nH]c2ccc(OCCCOS(=O)(=O)[O-])cc12.[Na+].[Na+] | –
17 | Active | Not Active | Cc1c(-c2ccc(O)cc2)[nH]c2ccc(OCCO)cc12 | –
18 | Active | – | Cc1c(-c2ccc(O)c(O)c2)n(Cc2ccccc2)c2ccc(O)cc12 | Activity (HepG2 [2]): Toxic
19 | Not Active | Not Active | Cc1c(-c2ccc(OS(=O)(=O)[O-])c(OS(=O)(=O)[O-])c2)[nH]c2ccc(OCCCOS(=O)(=O)[O-])cc12.[Na+].[Na+].[Na+] | –
20 | Active | Not Active | Cc1c(-c2ccc(O)c(O)c2)[nH]c2ccc(O)cc12 | Activity (HepG2 [6]): Active; inhibition (INH) [7]: Active; pIC50 [8]: 4.96; inhibition (INH) [8]: Dose-dependent effect
